From ChEMBL document CHEMBL2384954, “Benzofuran-, benzothiophene-, indazole- and benzisoxazole-quinones: excellent substrates for NAD(P)H:quinone oxidoreductase 1” (Bioorg Med Chem, 2013)

Columns and labels:
[1] = target: NAD(P)H dehydrogenase [quinone] 1 (Homo sapiens) (UniProt P15559); assay: Activity at human recombinant NQO1 assessed as average rate of irreversible NADH oxidation after 30 to 40 mins by HPLC analysis
Method in brief: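 Recombinant human NQO1 incubated with 50 µM quinone and 200 µM NADH in 25 mM Tris-HCl pH 7.4, 30–40 min at 22 °C. Reverse-phase C18 HPLC with methanol/10 mM potassium phosphate pH 6.0 gradient; NADH oxidation quantified at 340 nm. Average rate expressed as µmol NADH oxidized/min/mg NQO1.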

[2] = target: NAD(P)H dehydrogenase [quinone] 1 (Homo sapiens) (UniProt P15559); assay: Activity at human recombinant NQO1 assessed as initial rate of cytochrome c reduction during the first 0 to 30 s by spectrophotometry

NAD(P)H dehydrogenase [quinone] 1 (Homo sapiens), sequence (P15559 whole entry): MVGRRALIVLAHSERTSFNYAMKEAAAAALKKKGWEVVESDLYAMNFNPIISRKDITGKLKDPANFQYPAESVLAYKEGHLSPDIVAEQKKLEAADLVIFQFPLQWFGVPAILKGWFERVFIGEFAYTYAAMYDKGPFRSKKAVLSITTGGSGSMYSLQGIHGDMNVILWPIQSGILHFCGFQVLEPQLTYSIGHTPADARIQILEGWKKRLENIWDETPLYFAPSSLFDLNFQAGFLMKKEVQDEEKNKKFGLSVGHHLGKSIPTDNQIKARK

Row | Activity [1] | Activity [2] | Compound
1 | 63.8 µmol/min/mg | 927 µmol/min/mg | COC1=CC(=O)c2sc(CO)cc2C1=O
2 | 5.51 µmol/min/mg | 553 µmol/min/mg | COC1=CC(=O)c2sc(C)cc2C1=O
3 | 19.6 µmol/min/mg | 55.3 µmol/min/mg | COC1=CC(=O)c2c(c(C)nn2C)C1=O
4 | 2.49 µmol/min/mg |  | COC1=CC(=O)c2c(c(C)c(CO)n2C)C1=O
5 |  | 468 µmol/min/mg | COC1=CC(=O)c2sc(CO)c(C)c2C1=O
6 | 1.25 µmol/min/mg |  | COC1=CC(=O)c2c(c(CO)c(C)n2C)C1=O
7 | 80.8 µmol/min/mg | 1020 µmol/min/mg | COC1=CC(=O)c2oc(CO)c(C)c2C1=O
8 |  | 236 µmol/min/mg | COC1=CC(=O)c2sc(C)c(CO)c2C1=O
9 | 87.9 µmol/min/mg | 585 µmol/min/mg | COC1=CC(=O)c2oc(C)c(C(C)O)c2C1=O (stereo not given)
10 |  | 1220 µmol/min/mg | CC1=CC(=O)c2ccccc2C1=O
11 | 24.5 µmol/min/mg | 900 µmol/min/mg | COC1=CC(=O)c2sc(COC(C)=O)cc2C1=O
12 | 53.9 µmol/min/mg | 555 µmol/min/mg | COC(=O)c1cc2c(s1)C(=O)C=C(OC)C2=O
13 | 27.4 µmol/min/mg | 897 µmol/min/mg | COC1=CC(=O)c2sc(C=O)cc2C1=O
14 | 27.6 µmol/min/mg | 290 µmol/min/mg | COC1=CC(=O)c2onc(C)c2C1=O
15 | 38.1 µmol/min/mg | 247 µmol/min/mg | COC1=CC(=O)c2c(c(CO)nn2C)C1=O
